Key:
Assay type in all cases: functional
[1] = molecular target: Nitric oxide synthase, inducible (Homo sapiens) (UniProt P35228); experiment: NO releasing ability of compound measured through formation of nitrite using iNOS (nitric oxide synthases)
Summary of the method: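 Purified iNOS (0.5 unit) incubated with 1 mM substrate in 50 mM HEPES pH 7.4 with 100 µM NADPH, 4 µM FAD, 4 µM FMN, 6 µM BH4, 400 µM DTT, SOD, catalase and 1 mM magnesium acetate; shaken at 37 °C. Quenched with ethanol for ≥1 h at room temperature, then Griess reagent; A548 converted via NaNO2 calibration in enzyme-free mixtures.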

[2] = molecular target: Nitric oxide synthase 1 (Rattus norvegicus) (UniProt P29476); experiment: NO releasing ability of compound measured through formation of nitrite using nNOS (nitric oxide synthases)
Nitric oxide synthase 1 (Rattus norvegicus), sequence (P29476 whole entry): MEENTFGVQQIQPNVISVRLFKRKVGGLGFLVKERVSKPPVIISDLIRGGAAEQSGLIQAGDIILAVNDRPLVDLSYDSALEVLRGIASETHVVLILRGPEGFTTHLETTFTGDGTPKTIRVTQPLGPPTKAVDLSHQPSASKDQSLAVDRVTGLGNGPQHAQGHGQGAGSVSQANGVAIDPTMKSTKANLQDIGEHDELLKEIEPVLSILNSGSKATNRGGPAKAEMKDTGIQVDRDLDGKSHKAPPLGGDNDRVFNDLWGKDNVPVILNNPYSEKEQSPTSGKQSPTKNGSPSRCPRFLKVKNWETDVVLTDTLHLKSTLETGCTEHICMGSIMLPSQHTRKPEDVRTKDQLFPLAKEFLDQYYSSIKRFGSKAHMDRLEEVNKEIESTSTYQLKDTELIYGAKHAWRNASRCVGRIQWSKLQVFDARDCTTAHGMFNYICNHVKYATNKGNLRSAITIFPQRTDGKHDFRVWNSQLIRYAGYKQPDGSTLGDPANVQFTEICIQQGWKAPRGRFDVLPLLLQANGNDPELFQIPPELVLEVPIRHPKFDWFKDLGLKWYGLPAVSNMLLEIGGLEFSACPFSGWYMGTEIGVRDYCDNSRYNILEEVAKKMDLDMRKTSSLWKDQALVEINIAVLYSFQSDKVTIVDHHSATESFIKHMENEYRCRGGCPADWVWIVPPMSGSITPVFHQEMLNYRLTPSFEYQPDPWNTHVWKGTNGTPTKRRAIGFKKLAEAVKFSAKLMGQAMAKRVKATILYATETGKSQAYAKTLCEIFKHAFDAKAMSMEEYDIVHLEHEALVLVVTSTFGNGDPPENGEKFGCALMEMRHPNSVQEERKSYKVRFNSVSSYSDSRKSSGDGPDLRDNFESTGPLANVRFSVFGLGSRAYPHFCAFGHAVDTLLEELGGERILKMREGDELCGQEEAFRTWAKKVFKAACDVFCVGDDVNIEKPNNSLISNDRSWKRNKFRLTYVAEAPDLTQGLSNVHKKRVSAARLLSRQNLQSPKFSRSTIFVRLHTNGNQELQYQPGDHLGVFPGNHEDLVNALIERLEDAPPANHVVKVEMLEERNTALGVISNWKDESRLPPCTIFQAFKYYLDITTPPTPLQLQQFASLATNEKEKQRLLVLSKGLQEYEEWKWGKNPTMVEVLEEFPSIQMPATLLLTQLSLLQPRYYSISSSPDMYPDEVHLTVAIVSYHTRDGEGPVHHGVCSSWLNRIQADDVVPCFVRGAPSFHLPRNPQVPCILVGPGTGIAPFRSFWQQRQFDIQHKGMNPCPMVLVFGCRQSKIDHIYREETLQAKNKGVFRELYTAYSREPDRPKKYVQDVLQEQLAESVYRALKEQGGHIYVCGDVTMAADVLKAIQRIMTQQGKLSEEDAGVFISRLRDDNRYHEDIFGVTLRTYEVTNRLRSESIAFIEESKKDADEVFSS
Summary of the method: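 Purified nNOS (0.5 unit) incubated with 1 mM substrate in 50 mM HEPES pH 7.4, 500 µL final volume. Mix held 100 µM NADPH, 4 µM FAD, 4 µM FMN, 6 µM BH4, 400 µM DTT, SOD, catalase, 1 mM CaCl2 and 10 µg/mL CaM; shaken at 37 °C. Ethanol quench, then Griess nitrite read at 548 nm against NaNO2 calibration without enzyme. L-arginine as control.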

[3] = molecular target: Nitric oxide synthase 1 (Homo sapiens) (UniProt P29475); experiment: NO releasing ability of compound measured through formation of nitrite using neuronal nitric oxide synthase
Nitric oxide synthase 1 (Homo sapiens), sequence (P29475 whole entry): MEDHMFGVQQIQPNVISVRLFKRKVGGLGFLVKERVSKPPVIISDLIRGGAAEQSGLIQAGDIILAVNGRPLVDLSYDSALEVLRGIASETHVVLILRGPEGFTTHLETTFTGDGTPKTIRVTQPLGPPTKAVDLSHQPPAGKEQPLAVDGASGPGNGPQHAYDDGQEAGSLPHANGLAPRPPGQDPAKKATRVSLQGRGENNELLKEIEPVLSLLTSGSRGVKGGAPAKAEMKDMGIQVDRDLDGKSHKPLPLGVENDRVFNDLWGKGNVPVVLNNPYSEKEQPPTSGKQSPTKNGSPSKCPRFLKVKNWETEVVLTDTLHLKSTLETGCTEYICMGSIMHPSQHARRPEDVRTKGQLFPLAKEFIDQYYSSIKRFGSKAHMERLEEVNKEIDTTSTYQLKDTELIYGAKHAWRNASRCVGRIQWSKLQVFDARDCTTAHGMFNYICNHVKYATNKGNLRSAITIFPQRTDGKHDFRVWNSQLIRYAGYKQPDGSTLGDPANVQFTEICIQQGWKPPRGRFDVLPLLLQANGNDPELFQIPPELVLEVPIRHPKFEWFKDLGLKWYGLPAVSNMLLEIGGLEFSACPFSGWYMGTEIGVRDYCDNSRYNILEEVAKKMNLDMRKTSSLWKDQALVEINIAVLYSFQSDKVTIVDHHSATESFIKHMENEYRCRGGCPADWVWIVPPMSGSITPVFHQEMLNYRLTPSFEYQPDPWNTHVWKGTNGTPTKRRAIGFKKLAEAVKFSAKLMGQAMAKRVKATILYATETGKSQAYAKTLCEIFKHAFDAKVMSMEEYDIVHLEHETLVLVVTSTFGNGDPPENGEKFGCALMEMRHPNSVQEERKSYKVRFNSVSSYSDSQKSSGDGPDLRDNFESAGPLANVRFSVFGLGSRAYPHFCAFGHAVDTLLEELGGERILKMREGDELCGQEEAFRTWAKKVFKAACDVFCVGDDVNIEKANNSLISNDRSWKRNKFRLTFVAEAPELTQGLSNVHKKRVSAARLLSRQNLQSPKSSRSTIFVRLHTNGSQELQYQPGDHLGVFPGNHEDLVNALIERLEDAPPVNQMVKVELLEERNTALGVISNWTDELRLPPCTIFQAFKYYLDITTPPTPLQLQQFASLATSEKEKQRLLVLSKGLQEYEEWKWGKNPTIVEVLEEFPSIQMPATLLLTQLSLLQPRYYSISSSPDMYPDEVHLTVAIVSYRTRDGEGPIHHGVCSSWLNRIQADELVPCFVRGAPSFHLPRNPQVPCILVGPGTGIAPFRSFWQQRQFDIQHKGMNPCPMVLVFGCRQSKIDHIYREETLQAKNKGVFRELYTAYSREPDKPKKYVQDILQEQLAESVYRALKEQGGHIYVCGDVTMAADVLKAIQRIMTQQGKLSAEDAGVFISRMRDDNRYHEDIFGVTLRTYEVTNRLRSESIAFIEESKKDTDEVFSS
Summary of the method: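 Incubation with nNOS (0.5 unit) in 50 mM HEPES pH 7.4 at 37 °C, shaken. Mixture: 1 mM substrate, 100 µM NADPH, 4 µM FAD, 4 µM FMN, 6 µM BH4, 400 µM DTT, 100 units SOD, 50 units catalase, 1 mM CaCl2, 10 µg/mL calmodulin. Quenched with ethanol, ≥1 h at room temperature, then Griess reagent, A548. Nitrite is quantified against NaNO2 standards made in enzyme-free mixtures. L-arginine is the reference substrate.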

[4] = Effect of incubation conditions on the formation of NO2 from the oxidation of compound in the presence of NO2-L-Arg
Summary of the method: (§1)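 Base NOS reaction varied by component: 1 mM substrate, 50 mM HEPES pH 7.4, 100 µM NADPH, 4 µM FAD, 4 µM FMN, 6 µM BH4, 400 µM DTT, SOD, catalase, 0.5 unit NOS, shaken at 37 °C for the indicated time. Nitrite determined by Griess reaction after ethanol quench, absorbance 548 nm, with NaNO2 calibration curves lacking enzyme.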

[5] = Effect of incubation conditions on the formation of NO2 from the oxidation of compound in the presence of complete system; summary of the method: as §1
[6] = Effect of incubation conditions on the formation of NO2 from the oxidation of compound in the presence of nNOS; summary of the method: as §1
[7] = Effect of incubation conditions on the formation of NO2 from the oxidation of compound in the presence of NADPH; summary of the method: as §1
[8] = Effect of incubation conditions on the formation of NO2 from the oxidation of compound in the presence of BH4; summary of the method: as §1

Nitric oxide synthase, inducible (Homo sapiens), sequence (P35228 whole entry): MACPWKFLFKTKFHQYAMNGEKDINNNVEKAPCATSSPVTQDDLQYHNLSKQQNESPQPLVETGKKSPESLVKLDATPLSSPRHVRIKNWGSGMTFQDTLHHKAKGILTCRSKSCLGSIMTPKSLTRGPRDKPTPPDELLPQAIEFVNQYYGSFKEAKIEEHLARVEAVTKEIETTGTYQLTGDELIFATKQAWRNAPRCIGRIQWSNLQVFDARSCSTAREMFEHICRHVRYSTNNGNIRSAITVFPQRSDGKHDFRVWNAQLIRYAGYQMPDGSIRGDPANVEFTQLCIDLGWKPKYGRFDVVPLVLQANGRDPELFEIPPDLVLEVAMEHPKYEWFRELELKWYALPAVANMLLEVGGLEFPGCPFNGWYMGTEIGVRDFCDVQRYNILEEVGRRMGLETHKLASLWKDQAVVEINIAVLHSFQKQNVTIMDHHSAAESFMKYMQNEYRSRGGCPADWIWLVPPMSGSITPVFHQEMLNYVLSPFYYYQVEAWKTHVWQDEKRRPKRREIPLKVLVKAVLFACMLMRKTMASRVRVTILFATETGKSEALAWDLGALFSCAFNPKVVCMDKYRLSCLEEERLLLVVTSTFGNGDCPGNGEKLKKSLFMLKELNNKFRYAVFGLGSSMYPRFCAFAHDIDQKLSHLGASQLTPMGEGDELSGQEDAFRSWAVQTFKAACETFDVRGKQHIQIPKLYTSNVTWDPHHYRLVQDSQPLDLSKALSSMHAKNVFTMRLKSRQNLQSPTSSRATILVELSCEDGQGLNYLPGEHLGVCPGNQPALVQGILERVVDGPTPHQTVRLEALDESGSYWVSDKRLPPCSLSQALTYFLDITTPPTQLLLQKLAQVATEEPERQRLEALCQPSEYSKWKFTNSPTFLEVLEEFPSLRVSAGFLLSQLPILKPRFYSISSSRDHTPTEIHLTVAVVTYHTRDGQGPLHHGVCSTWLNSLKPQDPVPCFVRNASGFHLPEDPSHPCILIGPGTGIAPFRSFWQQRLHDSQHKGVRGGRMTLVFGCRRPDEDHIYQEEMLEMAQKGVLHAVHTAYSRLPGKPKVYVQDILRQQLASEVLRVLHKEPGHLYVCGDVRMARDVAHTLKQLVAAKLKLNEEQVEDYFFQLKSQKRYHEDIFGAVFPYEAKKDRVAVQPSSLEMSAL

N=C(N)NCC1COc2ccccc2O1 (stereo not drawn)
Activity [1]: < 0.1 µM | Activity [2]: < 0.1 µM

N=C(N)NCC1COC2(CCCCC2)O1 (stereo not drawn)
Activity [1]: < 0.1 µM | Activity [2]: < 0.1 µM

N/C(=N\O)NCCN1CCCCCCC1
Activity [1]: 0.2 µM | Activity [2]: 0.3 µM

N=C(N)NCCC[C@H](N)C(=O)O
Activity [3]: 14.5 µM

N/C(=N/CC1COC2(CCCCC2)O1)NO (stereo not drawn)
Activity [1]: 1.6 µM | residual activity [4]: 50% | residual activity [5]: 100% | residual activity [6]: < 2% | residual activity [7]: 18% | residual activity [8]: 30% | Activity [2]: 1.2 µM

N=C(N)NCCN1CCCCCCC1
Activity [1]: < 0.1 µM | Activity [2]: < 0.1 µM

N/C(=N/CC1COc2ccccc2O1)NO (stereo not drawn)
Activity [1]: 0.9 µM | Activity [2]: 0.8 µM

— ChEMBL document CHEMBL1133943, “N-hydroxyl derivatives of guanidine based drugs as enzymatic NO donors” (Bioorg Med Chem Lett, 2001)
